Assay results as given in ChEMBL document CHEMBL1795282, “Synthesis, biological evaluation, and docking studies of gigantol analogs as calmodulin inhibitors” (Eur J Med Chem, 2011).
pIC50: −log10 of the molar value. Calls of active or inactive are those of the source. No cut-off for these calls is given here.

Key:
Calmodulin-1 = Calmodulin-1 (Homo sapiens, UniProt P0DP23); assay: Inhibition of Calmodulin-dependent PDE1 activity assessed as inorganic phosphate release after 30 min
Homo sapiens = species on record: Homo sapiens; assay: Binding affinity to human Calmodulin M124C mutant assessed as extrinsic fluorescence quenching in phosphate buffer at pH 5.1 by mBBr fluorescence assay
Summary of the method: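 Ca²⁺–hCaM M124C–mBBr biosensor at 5 μM in 100 mM phosphate buffer, pH 5.1, with 10 mM CaCl₂, stirred at 37 °C and titrated with ligand. Excitation was at 381 nm, with emission scanned from 400 to 550 nm. Fractional saturation was taken as y = (F − F₀)/(F∞ − F₀) at 470 nm versus ligand concentration. Apparent constant Km, Emax and Hill coefficient came from a Hill-equation fit.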

pIC50 (Calmodulin-1) | Km (Homo sapiens) [µM] | Activity (Homo sapiens) | inhibition (Calmodulin-1) | Structure (SMILES)
4.50 | 45.5 | – | – | COc1cc(O)cc(CCc2ccc3c(c2)OCO3)c1
4.49 | 54.3 | – | – | COc1cc(O)cc(CCCc2ccc(O)c(OC)c2)c1
4.26 | 33.1 | – | – | COc1cc(Cc2ccc(O)c(OC)c2)cc(OC)c1
4.73 | 9.88 | – | – | CCOc1ccc(CCc2cc(OC)cc(OC)c2)cc1OC
5.03 | 80 | – | – | COc1ccc(CCc2cc(O)cc(OC)c2)cc1
4.26 | 25.3 | – | – | CCOc1ccc(CCc2cc(O)cc(OC)c2)cc1OC
3.94 | 60.8 | – | – | COc1cc(O)cc(CCc2ccc(O)c(OC)c2)c1 [GIGANTOL]
4.52 | 12 | – | – | COc1cc(O)cc(CCc2ccc(N(C)C)cc2)c1

Further lines, the compound ahead of its results:

Structure (SMILES) | pIC50 (Calmodulin-1) | Km (Homo sapiens) [µM] | Activity (Homo sapiens) | inhibition (Calmodulin-1)
CCOc1ccc(CCc2cccc(O)c2)cc1OC | 4.34 | 58.1 | – | –
COc1ccc(CCc2cc(OC)cc(OC)c2)cc1 | 3.83 | 21.8 | – | –
Oc1cccc(CCc2ccc3c(c2)OCO3)c1 | 4.12 | 63.8 | – | –
c1ccc(Cc2ccccc2)cc1 [DIPHENYLMETHANE] | 4.82 | – | inactive | –
c1ccc(CCc2ccccc2)cc1 | – | – | inactive | inactive
COc1cc(CCc2ccc(N(C)C)cc2)cc(OC)c1 | 4.44 | 10 | – | –
COc1cc(O)cc(C(=O)/C=C/c2ccc(OC)c(O)c2)c1 | 4.42 | 3.89 | – | –
c1ccc(COc2ccccc2)cc1 | – | – | inactive | inactive
COc1cc(O)cc(C(=O)/C=C/c2ccc(O)c(OC)c2)c1 | 4.24 | 5.31 | – | –
COc1ccc(/C=C/C(=O)c2ccc(O)cc2)cc1 | 4.65 | 10.3 | – | –
Oc1cccc(CCCc2ccc3c(c2)OCO3)c1 | 4.64 | 14.2 | – | –
COc1cc(Cc2cccc(OC)c2O)cc(OC)c1 | 4.25 | 33.8 | – | –
COc1ccc(CCCc2ccc(O)cc2)cc1 | 4.20 | 8.7 | – | –
